Tests used:
Coagulation factor VII = molecular target: T1, Coagulation factor VII (Homo sapiens, UniProt P08709); assay: Binding affinity to f7a/TF complex
T1 sequence (P08709 whole entry): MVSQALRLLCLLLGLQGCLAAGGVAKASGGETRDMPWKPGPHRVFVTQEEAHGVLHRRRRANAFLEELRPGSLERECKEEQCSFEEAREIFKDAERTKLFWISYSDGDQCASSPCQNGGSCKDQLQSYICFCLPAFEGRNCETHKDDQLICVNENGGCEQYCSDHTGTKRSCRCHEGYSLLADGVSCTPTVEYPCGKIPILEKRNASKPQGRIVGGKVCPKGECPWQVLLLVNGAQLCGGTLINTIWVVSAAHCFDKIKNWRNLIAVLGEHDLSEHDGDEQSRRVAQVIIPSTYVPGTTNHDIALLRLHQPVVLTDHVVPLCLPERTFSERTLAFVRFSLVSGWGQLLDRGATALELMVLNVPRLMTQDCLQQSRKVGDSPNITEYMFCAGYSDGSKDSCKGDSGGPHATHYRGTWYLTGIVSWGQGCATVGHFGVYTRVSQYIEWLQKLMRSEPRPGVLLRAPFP

Coagulation factor X = Coagulation factor X (Homo sapiens, UniProt P00742); assay: Binding affinity to f10a
Sequence of Coagulation factor X (P00742 41-179 limits assumed): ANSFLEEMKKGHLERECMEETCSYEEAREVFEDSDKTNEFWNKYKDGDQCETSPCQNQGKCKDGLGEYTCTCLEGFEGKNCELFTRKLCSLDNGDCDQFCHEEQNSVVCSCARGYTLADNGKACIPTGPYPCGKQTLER
Sequence of Coagulation factor X (P00742 235-488 limits assumed): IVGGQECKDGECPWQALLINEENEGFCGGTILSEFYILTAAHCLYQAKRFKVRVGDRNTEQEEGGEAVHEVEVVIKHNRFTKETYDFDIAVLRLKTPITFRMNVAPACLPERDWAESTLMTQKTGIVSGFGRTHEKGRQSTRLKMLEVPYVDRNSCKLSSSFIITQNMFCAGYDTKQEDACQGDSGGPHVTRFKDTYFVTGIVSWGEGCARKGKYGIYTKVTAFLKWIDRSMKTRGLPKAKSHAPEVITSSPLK

Prothrombin = Prothrombin (Homo sapiens, UniProt P00734); assay: Binding affinity to thrombin
Trypsin = Trypsin (Homo sapiens, UniProt P07477+P07478+P35030); assay: Binding affinity to trypsin; format: protein assay
[1] = molecular target: Coagulation factor VII/tissue factor (Homo sapiens) (UniProt P08709+P13726); assay: Anticoagulant potency in human plasma by PT assay; format: functional, cell-free
Procedure, shortened: (§1)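 Clotting time measured at 37 °C in human plasma on an automated coagulometer, following the manufacturer's instructions. Tissue-factor-dependent clotting was read by PT. Tissue-factor-independent (intrinsic pathway) clotting was read by aPTT.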

[2] = Anticoagulant potency in human plasma by aPTT assay; format: functional; procedure, shortened: as §1

SMILES	Ki (Coagulation factor VII) [nM]	Ki (Coagulation factor X) [nM]	Ki (Prothrombin) [nM]	Ki (Trypsin) [nM]	2PT [1] [µM]	2aPTT [2] [µM]
O=C(NCc1cccc(-c2cccc(-c3cc4c[nH]ccc-4n3)c2O)c1)[C@@H](O)Cc1ccccc1	220	30000	100000	12000	–	–
CC(C)(C(=O)O)c1cc(-c2cccc(CNC(=O)[C@@H](O)Cc3ccccc3)c2)c(O)c(-c2cc3c(N)[nH]ccc-3n2)c1	15	–	–	–	6.4	17
Nc1[nH]ccc2nc(-c3cc(C(=O)O)cc(-c4cccc(CNC(=O)[C@@H](O)Cc5ccccc5)c4)c3O)cc1-2	1.3	–	–	–	4.5	3.7

Further lines, with some results ahead:

Ki (Coagulation factor VII) [nM]	Ki (Coagulation factor X) [nM]	Ki (Prothrombin) [nM]	Ki (Trypsin) [nM]	2PT [1] [µM]	SMILES	2aPTT [2] [µM]
20	–	–	–	5.8	CC(C)(C(=O)O)c1cc(-c2cccc(CNC(=O)Nc3ccc(C(=O)O)cc3)c2)c(O)c(-c2cc3c(N)[nH]ccc-3n2)c1	>20
81	54000	99000	38000	12	Nc1[nH]ccc2nc(-c3cccc(-c4cccc(CNC(=O)[C@@H](O)Cc5ccccc5)c4)c3O)cc1-2	22
–	2700	90000	3600	–	N=C(N)c1ccc2[nH]c(-c3cccc(-c4cc(CNC(N)=O)ccc4O)c3O)nc2c1	–
2.6	–	–	–	2.4	CC(C)(C(=O)O)c1cc(-c2cccc(CNC(=O)Nc3c(F)cccc3F)c2)c(O)c(-c2cc3c(N)[nH]ccc-3n2)c1	>20

From ChEMBL document CHEMBL1146904, “Potent 4-amino-5-azaindole factor VIIa inhibitors” (Bioorg Med Chem Lett, 2006)
